Data reported in ChEMBL document CHEMBL1129496, “3-and 4-substituted 4H-pyrido[4,3-e]-1,2,4-thiadiazine 1,1-dioxides as potassium channel openers: synthesis, pharmacological evaluation, and structure-activity relationships” (1996).
Active and inactive are the calls of the source. The calls are words filed in the database; no cut-off is given here.

Columns and labels:
Format in all cases: functional
Rattus norvegicus [1] = species: Rattus norvegicus; assay: Residual insulin release from rat pancreatic islets at a concentration of 50 uM
Method in brief: (§1)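 Rat pancreatic islets in groups of 10 were preincubated 30 min at 37 °C in bicarbonate salt medium with 2.8 mM glucose and 0.5% dialyzed albumin, gassed with 95% O2/5% CO2. They were then incubated 90 min at 37 °C with 16.7 mM glucose plus test drug. Insulin was measured by radioimmunoassay against a rat insulin standard and reported as % residual release.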

Rattus norvegicus [2] = species: Rattus norvegicus; assay: Percentage of residual contractile response at 500 uM from isolated rat aorta
Rattus norvegicus [3] = species: Rattus norvegicus; assay: Percentage residual insulin release by the compound at 10 uM from rat pancreatic islets; method in brief: as §1
Rattus norvegicus [4] = species: Rattus norvegicus; assay: Percentage residual insulin release by the compound at 1 uM from rat pancreatic islets; method in brief: as §1
Rattus norvegicus [5] = species: Rattus norvegicus; assay: Percentage of residual contractile response in isolated rat aorta; +++ indicates that a maximal vasorelaxant activity was observed at 500 uM
Rattus norvegicus [6] = species: Rattus norvegicus; assay: Effective dose to give 50% relaxation of the KCl induced contraction
Method in brief: (§2)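 Endothelium-denuded transverse aortic rings (3-4 mm) from fed Wistar rats (250-300 g), held at 36 ± 1 °C under 95% O2/5% CO2. After 60 min equilibration they were contracted with 30 mM KCl. At the plateau (1-2 g), drug was added cumulatively until maximal relaxation or 1 mM. Isometric tension was recorded. ED50 was read graphically from each curve. Mean ± sem of 3-12 experiments.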

Rattus norvegicus [7] = species: Rattus norvegicus; assay: Effective dose concentration by the compound to give 50% relaxation of KCl induced concentration; method in brief: as §2
Rattus norvegicus [8] = species: Rattus norvegicus; assay: Percentage residual insulin release by the compound at 1(uM from rat pancreatic islets; details: in the assay text read “10(uM” for “1(uM”; method in brief: as §1
Rattus norvegicus [9] = species: Rattus norvegicus; assay: Effective dose to give 50% relaxation of KCl induced concentration; method in brief: as §2

## CC(C)NC1=NS(=O)(=O)c2cnccc2N1
Rattus norvegicus [1]
  Residual insulin secretion: 42.6%
Rattus norvegicus [2]
  Residual contractile activity: 89%

## CCNC1=NS(=O)(=O)c2cnccc2N1
Rattus norvegicus [1]
  Residual insulin secretion: 59.2%
Rattus norvegicus [2]
  Residual contractile activity: 87%

## O=S1(=O)N=C(NN2CCOCC2)Nc2ccncc21
Rattus norvegicus [1]
  Residual insulin secretion: 98.8%
Rattus norvegicus [2]
  Residual contractile activity: 93%

## CC1=NS(=O)(=O)c2cnccc2N1
Rattus norvegicus [1]
  Residual insulin secretion: 100.4%
Rattus norvegicus [2]
  Residual contractile activity: 92%

## CC1=NS(=O)(=O)c2cc(Cl)ccc2N1C
Rattus norvegicus [1]
  Residual insulin secretion: 83.9%

## CCC(C)NC1=NS(=O)(=O)c2cnccc2N1C (stereo not given)
Rattus norvegicus [1]
  Residual insulin secretion: 81%
Rattus norvegicus [2]
  Residual contractile activity: 61%

## CC(NC1=NS(=O)(=O)c2cc(Cl)ccc2N1)C(C)(C)C (stereo not given)
Rattus norvegicus [1]
  Residual insulin secretion: 9.3%
Rattus norvegicus [3]
  Residual insulin secretion: 46.9%
Rattus norvegicus [4]
  Residual insulin secretion: 87.7%
Rattus norvegicus [5]
  Residual contractile activity: maximal vasorelaxant activity was observed at 500 uM
Rattus norvegicus [6]
  ED50: 10 µM

## CC(C)(C)C1=NS(=O)(=O)c2cnccc2N1
Rattus norvegicus [1]
  Residual insulin secretion: 81.1%
Rattus norvegicus [7]
  ED50: 258 µM
Rattus norvegicus [5]
  Residual contractile activity: maximal vasorelaxant activity was observed at 500 uM

## CC1=NS(=O)(=O)c2cnccc2N1C(C)C
Rattus norvegicus [1]
  Residual insulin secretion: 68.1%
Rattus norvegicus [2]
  Residual contractile activity: 86%

## CC1=NS(=O)(=O)c2cnccc2N1N1C2CCCC1CC2
Rattus norvegicus [1]
  Residual insulin secretion: 71.9%
Rattus norvegicus [2]
  Residual contractile activity: 53%

## CC(C)C1=NS(=O)(=O)c2cnccc2N1
Rattus norvegicus [1]
  Residual insulin secretion: 79.7%
Rattus norvegicus [2]
  Residual contractile activity: 71%

## CC(C)CNC1=NS(=O)(=O)c2cnccc2N1
Rattus norvegicus [5]
  Residual contractile activity: maximal vasorelaxant activity was observed at 500 uM
Rattus norvegicus [6]
  ED50: 205 µM

## CC(C)NC1=NS(=O)(=O)c2cnccc2N1C
Rattus norvegicus [1]
  Residual insulin secretion: 79.4%
Rattus norvegicus [2]
  Residual contractile activity: 84%

## CC(C)C(C)NC1=NS(=O)(=O)c2cnccc2N1C (stereo not given)
Rattus norvegicus [1]
  Residual insulin secretion: 95.4%
Rattus norvegicus [2]
  Residual contractile activity: 69%

## CN1CCN(C2=NS(=O)(=O)c3cnccc3N2)CC1
Rattus norvegicus [1]
  Residual insulin secretion: 90.6%
Rattus norvegicus [5]
  Residual contractile activity: maximal vasorelaxant activity was observed at 500 uM
Rattus norvegicus [6]
  ED50: 125 µM

## CCC(C)NC1=NS(=O)(=O)c2cc(Cl)ccc2N1 (stereo not given)
Rattus norvegicus [1]
  Residual insulin secretion: 5.5%
Rattus norvegicus [3]
  Residual insulin secretion: 19.9%
Rattus norvegicus [4]
  Residual insulin secretion: 85.4%
Rattus norvegicus [5]
  Residual contractile activity: maximal vasorelaxant activity was observed at 500 uM
Rattus norvegicus [6]
  ED50: 25 µM

## CC(C)C(C)NC1=NS(=O)(=O)c2cnccc2N1 (stereo not given)
Rattus norvegicus [1]
  Residual insulin secretion: 8.6%
Rattus norvegicus [5]
  Residual contractile activity: Active
Rattus norvegicus [6]
  ED50: 302 µM

## CC1=NS(=O)(=O)c2cnccc2N1N1CCOCC1
Rattus norvegicus [1]
  Residual insulin secretion: 93.5%
Rattus norvegicus [2]
  Residual contractile activity: 89%

## CC1=NS(=O)(=O)c2cnccc2N1C
Rattus norvegicus [1]
  Residual insulin secretion: 109%
Rattus norvegicus [2]
  Residual contractile activity: 94%

## CC1=NS(=O)(=O)c2cnccc2N1C1CCCCC1
Rattus norvegicus [1]
  Residual insulin secretion: 87.9%
Rattus norvegicus [2]
  Residual contractile activity: 52%

## CC1=Nc2ccc(Cl)cc2S(=O)(=O)N1 [DIAZOXIDE]
Rattus norvegicus [3]
  Residual insulin secretion: 70%
Rattus norvegicus [5]
  Residual contractile activity: Active
Rattus norvegicus [6]
  ED50: 21 µM

## CCC1=NS(=O)(=O)c2cnccc2N1
Rattus norvegicus [1]
  Residual insulin secretion: 90.2%
Rattus norvegicus [2]
  Residual contractile activity: 74%

## O=S1(=O)N=C(NC2CCCC2)Nc2ccncc21
Rattus norvegicus [1]
  Residual insulin secretion: 31.6%
Rattus norvegicus [2]
  Residual contractile activity: 60%

## CCCC1=NS(=O)(=O)c2cnccc2N1
Rattus norvegicus [1]
  Residual insulin secretion: 85.1%
Rattus norvegicus [2]
  Residual contractile activity: 77%

## O=S1(=O)N=CNc2ccncc21
Rattus norvegicus [1]
  Residual insulin secretion: 99.5%
Rattus norvegicus [2]
  Residual contractile activity: 94%

## CCCNC1=NS(=O)(=O)c2cnccc2N1
Rattus norvegicus [2]
  Residual contractile activity: 88%

## O=S1(=O)NC(C2CCCC2)=Nc2ccc(Cl)cc21
Rattus norvegicus [1]
  Residual insulin secretion: 14.1%
Rattus norvegicus [7]
  ED50: 2.8 µM
Rattus norvegicus [5]
  Residual contractile activity: maximal vasorelaxant activity was observed at 500 uM

## CC(C)C(C)NC1=NS(=O)(=O)c2cc(Cl)ccc2N1 (stereo not given)
Rattus norvegicus [1]
  Residual insulin secretion: 11%
Rattus norvegicus [5]
  Residual contractile activity: maximal vasorelaxant activity was observed at 500 uM
Rattus norvegicus [6]
  ED50: 32 µM

## CCCCN(C)C1=NS(=O)(=O)c2cnccc2N1
Rattus norvegicus [1]
  Residual insulin secretion: 76.1%
Rattus norvegicus [2]
  Residual contractile activity: 47%

## O=S1(=O)N=C(C(F)(F)F)Nc2ccncc21
Rattus norvegicus [1]
  Residual insulin secretion: 90.4%
Rattus norvegicus [2]
  Residual contractile activity: 96%

## CC(NC1=NS(=O)(=O)c2cnccc2N1C)C(C)(C)C (stereo not given)
Rattus norvegicus [1]
  Residual insulin secretion: 88.5%
Rattus norvegicus [2]
  Residual contractile activity: 74%

## NC1=NS(=O)(=O)c2cnccc2N1
Rattus norvegicus [2]
  Residual contractile activity: 77%

## CCC(C)NC1=NS(=O)(=O)c2cnccc2N1 (stereo not given)
Rattus norvegicus [1]
  Residual insulin secretion: 9.4%
Rattus norvegicus [8]
  Residual insulin secretion: 49%
Rattus norvegicus [2]
  Residual contractile activity: 34%

## CC1=NS(=O)(=O)c2cnccc2N1C1CCCCCCC1
Rattus norvegicus [1]
  Residual insulin secretion: 90.6%
Rattus norvegicus [9]
  ED50: 248 µM
Rattus norvegicus [5]
  Residual contractile activity: maximal vasorelaxant activity was observed at 500 uM

## O=S1(=O)N=C(NC2CCCCC2)Nc2ccncc21
Rattus norvegicus [2]
  Residual contractile activity: 40%

## CC(NC1=NS(=O)(=O)c2cnccc2N1)C(C)(C)C (stereo not given)
Rattus norvegicus [1]
  Residual insulin secretion: 10.3%
Rattus norvegicus [3]
  Residual insulin secretion: 41%
Rattus norvegicus [4]
  Residual insulin secretion: 70%
Rattus norvegicus [5]
  Residual contractile activity: maximal vasorelaxant activity was observed at 500 uM
Rattus norvegicus [6]
  ED50: 104 µM

## O=S1(=O)N=C(C2CCCC2)Nc2ccncc21
Rattus norvegicus [1]
  Residual insulin secretion: 99.3%
Rattus norvegicus [7]
  ED50: 257 µM
Rattus norvegicus [5]
  Residual contractile activity: maximal vasorelaxant activity was observed at 500 uM

## CCCCNC1=NS(=O)(=O)c2cnccc2N1
Rattus norvegicus [3]
  Residual insulin secretion: 82%
Rattus norvegicus [2]
  Residual contractile activity: 74%
